# The sample as a whole holds a higher share of hits than the screen did.
# HCT116 PTEN-null – suppresses growth of cells with PTEN deletion | HCT116 PTEN-null viability, CellTiter-Glo, 60 h; hits give low values | viability, % at 10 µM | 140,000 tested, 1.2% active;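 active = viability at or below a set limit, 4 SD under the median of all tested compounds, cut at about 3.7% in these data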;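 note: PTEN knockout HCT116 line with beta catenin targeted HCT116 as companion control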
# HUVEC inhibit – blocks proliferation of human endothelial cells; viability, % at 10 µM (by protocol); HUVEC proliferation, CellTiter-Glo luminescence, 72 h; hits give low values; 86,000 tested, 1.1% active;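 active = viability at or below 30%; inactive = viability above 30%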;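 note: 100% = median luminescence of DMSO-only cell control wells on each plate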
# H69AR growth 86K – blocks growth of human H69AR lung tumor cells. H69AR lung tumor viability, ATP luminescence, 72 h; hits give low values. viability, % at 10 µM. 85,000 tested, 6% active. AID 598;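 active = viability at or below 40%; inactive = viability above 40%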;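 note: multidrug resistant small cell line overexpressing MRP-1 efflux transporter; 100% = mean luminescence of untreated control wells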
# bCat KO growth – beta-catenin-lacking colon tumor cell growth suppression; viability, % at 10 µM; 140,000 tested, 1.5% active; HCT116 beta-catenin knockout viability, CellTiter-Glo, 60 h; hits give low values; AID 818;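 active = viability at or under a set limit, the compound median less 4 SD, cut at about 6% in these data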;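 note: 0% = Hyamine 1622 control at 20 µM and 100% = untreated cell control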
# Fibroblast inh – blocks proliferation of human lung fibroblasts; viability, % at 10 µM; 85,000 tested, 1.1% active; AID 719; LL 47 human lung fibroblast viability, ATP luminescence; hits give low values;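 active = viability at or below 50% in the single dose screen; inactive = viability above 50%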;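 note: compound exposure lasted 72 h before the ATP readout; 100% = median luminescence of untreated cell-only wells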
#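 Material: human lung fibroblast line LL 47, low passage; Evaluation: viability percentage against median untreated-cell control; Buffer or medium: 15% FBS in IMEM; Incubation: 72 h compound exposure at 37 °C after overnight plating; Dosing: 0.1% DMSO in all compound wells; Measured by: CellTiter-Glo luminescence.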
# Phagocytosis inh – macrophage phagocytosis inhibition; J774A.1 macrophage IgG-bead phagocytosis, imaging; inhibition, % at 5 µM; 110,000 tested, 0.07% active; AID 1029;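 active = inhibition above the mean of the plate negative controls plus 5 SD, cut at about 13% in these data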;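 note: phagocytic index as fraction of beads internalized from green versus red external bead signal; plate controls were DMSO negative control for no effect and cytochalasin-D positive control for full effect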
# Active calls of the source: *; nt = no result shown.
SMILES,HCT116 PTEN-null,HUVEC inhibit,H69AR growth 86K,bCat KO growth,Fibroblast inh,Phagocytosis inh
CN(C1CCCCC1)S(=O)(=O)c1ccc2c(c1)c(=O)c(C(=O)N1CCc3ccccc3C1)cn2C,86,93,5.9*,82,91,0
Cn1c(=O)c2c(nc(SCC(=O)N3CCc4ccccc43)n2Cc2ccccc2)n(C)c1=O,nt,98,72,nt,99,-3
FC(F)(F)c1cc(N2CCOCC2)nc(-c2ccccc2)n1,91,nt,nt,88,nt,nt
COc1ccccc1NS(=O)(=O)c1cccc(C(=O)N/N=C/c2ccc3c(c2)OCCO3)c1,104,nt,nt,101,nt,-5
CCN(CC)S(=O)(=O)c1ccc(C)c(NC(=O)CSc2nc3ccc(C)cc3[nH]2)c1,58,nt,nt,67,nt,nt
O=C(c1ccc(Cl)cc1)c1c[nH]c(C(=O)C(Cl)(Cl)Cl)c1,2.5*,49,2.4*,1.8*,44*,-2
COCC(C)n1c(C)cc(C(=O)COC(=O)c2c(NC(C)=O)sc(C)c2C)c1C (centres undefined),nt,31,3.2*,nt,62,0
Cc1ccc2nc(NCCO)nc(-c3ccccc3)c2c1,41,69,25*,47,76,-1
Fc1cccc2sc(Nc3nnc(-c4ccco4)o3)nc12,19,57,37*,19,65,-1
Cc1cc(Cl)c(S(=O)(=O)NC2CCCC2)cc1OCC(=O)NC1CCCCC1,35,69,96,31,110,0
COc1ccc(OC)c(NS(=O)(=O)c2ccc(SC)cc2)c1,27,62,14*,22,84,nt
Cc1nc(Cl)c(C(=O)NC(=O)Nc2cccc(C(F)(F)F)c2)c(C)c1[N+](=O)[O-],88,78,6.7*,92,94,nt
C=CCn1c(SCC(=O)c2ccc(Cl)cc2)nnc1-c1ccc2c(c1)OCO2,74,nt,nt,69,nt,-2
Brc1cccc(-c2nnc(SCc3ccon3)n2-c2ccccc2)c1,75,94,69,82,95,0
Fc1cccc(-c2cc3nc4c(c(N5CCOCC5)n3n2)CCCC4)c1,70,92,63,76,94,2
O=C(Nc1ccc2nc(-c3cccs3)[nH]c2c1)c1cccs1,71,61,39*,78,92,-1
COc1cc(C(=O)Nc2ccc(-c3nc4cc(C)ccc4o3)c(O)c2)cc(OC)c1OC,11,80,24*,13,85,nt
Cc1nn(-c2ccccc2)c(Cl)c1C1C(C#N)=C(N)OC2=C1C(=O)CCC2 (centres undefined),101,102,47,91,92,2
CCN(CC)c1ccc(NC(=O)c2cccc(OC)c2)c(C)c1,23,55,19*,20,72,0
CCOc1ccc(Nc2oc(-c3ccc(Cl)cc3)nc2C#N)cc1,63,82,32*,73,42*,nt
COc1ccccc1N1CCN(C(=O)c2oc3ccccc3c2C)CC1,nt,58,18*,nt,87,0
COc1cccc(-c2cc(C(=O)N3CCN(c4ncccn4)CC3)c3ccccc3n2)c1,27,58,19*,32,99,-2
COc1ccc(OCCNC(=O)c2ccccc2OCC(=O)Nc2ccc(NC(C)=O)cc2)cc1,78,nt,nt,81,nt,2
COC(=O)CSc1nc(N)c2c3c(sc2n1)C(c1ccccc1)SC(c1ccccc1)C3 (centres undefined),0.7*,nt,nt,1.1*,nt,-3
Cc1ccccc1-n1cnc2cc(NCc3cccs3)ccc21,50,77,20*,46,69,nt
SMILES,HCT116 PTEN-null,HUVEC inhibit,H69AR growth 86K,bCat KO growth,Fibroblast inh,Phagocytosis inh
COc1cc(N(C(=O)Cc2cccs2)C(C(=O)NC2CCCCC2)c2ccc(C)cc2)ccc1-n1cnnn1 (centres undefined),1.4*,nt,nt,15,nt,-13
COc1ccc(N2CCN(c3oc(COc4ccccc4)nc3C#N)CC2)cc1,76,107,94,77,102,nt
O=C(O)CC(Cc1ccc(Cl)cc1)C(=O)NCc1ccccc1 (centres undefined),85,nt,nt,91,nt,0
Cc1ccc2c(n1)sc1c(-c3ccc(Br)cc3)c(C#N)c(N)nc12,3.2*,nt,nt,9,nt,nt
Cn1nnnc1SCC(=O)Nc1nc2c(s1)CCCC2,97,nt,nt,100,nt,0
O=C(NCCCn1ccnc1)c1nn2c(C(F)(F)F)cc(-c3ccc(Br)cc3)nc2c1Cl,47,nt,nt,23,nt,-3
CC(C)C(O)(C#CCN1CCCCC1)C(C)C,94,nt,nt,97,nt,-7
CC(C)OC(=O)CC(=O)CSc1nc2c(cc1C#N)CCCC2,56,89,68,62,102,-1
COc1cccc(C2=NOC(C(=O)NCc3ccccc3)C2)c1 (centres undefined),83,63,26*,92,97,-2
COc1cc2c(C(=O)NCc3ccc4c(c3)OCO4)cn(CC(C)C)c(=O)c2cc1OC,83,68,85,85,42*,0
COc1ccccc1Nc1nc(N)nc(CN2CCN(Cc3ccccc3)CC2)n1,98,99,52,92,99,0
CCOc1ccc2[nH]c(=O)c(CN(Cc3cccs3)C(CC)c3nnnn3C(C)(C)CC)cc2c1 (centres undefined),18,56,4.9*,30,62,0
O=C(NC1CCCCC1)C1CC=CCC1C(=O)OCC(Cl)=C(Cl)Cl (centres undefined),94,111,92,101,97,nt
COc1cccc(C(=O)Nc2ccc(NC(=O)C(C)(C)C)cn2)c1,98,100,37*,93,nt,-1
Cc1cc(Cl)ccc1NC(=O)NC1CCN(S(=O)(=O)c2ccc(F)cc2)CC1,73,94,39*,79,96,nt
CCCNC(=O)COC(=O)c1cc2c(=O)n3ccccc3nc2s1,97,nt,nt,90,nt,-2
CC1CN(S(=O)(=O)c2ccc(NC(=O)c3cc(-c4ccccc4O)n[nH]3)cc2)CC(C)O1 (centres undefined),8,55,12*,17,74,0
CC(=O)Oc1ccc2c(C)cc(=O)oc2c1,99,104,96,95,110,0
Cc1cnc(NC(=O)c2cc3c(s2)CCCC3)s1,65,76,24*,65,83,0
CC(C)(C)c1ccc(Cn2cnc(-c3ccc([N+](=O)[O-])cc3)c2)cc1,48,nt,nt,33,nt,-6
Cc1cc(=O)oc2cc(OC(C)C(=O)N3CCOCC3)ccc12 (centres undefined),93,93,97,93,104,0
COc1ccc2c(c1)CCc1c(C(=O)Nc3ccn(Cc4ccc(C)cc4)n3)noc1-2,47,38,10*,30,93,-4
Cc1ccc(C(=O)N(CC(=O)NC2CCCC2)Cc2cccs2)s1,102,98,87,94,89,-3
N#CCSc1nnc(Cc2ccc3c(c2)OCO3)o1,93,101,93,97,103,-1
Cc1cc(/C=N/NC(=O)C(=O)NCc2ccccn2)c(C)n1-c1ccccc1,89,nt,nt,94,nt,nt
CCc1ccc(-c2cc(C(F)(F)F)n3nc(C(=O)Nc4cnn(Cc5ccc(C)cc5)c4)cc3n2)s1,11,nt,nt,14,nt,0
CCCCCCc1cc2cc(-c3nnc(-c4cc(OC)c(OC)c(OC)c4)o3)c(=O)oc2cc1O,9,76,2.3*,11,62,nt
CCNc1nc(NCC)nc(C(=O)OCCO)n1,99,99,96,95,101,nt

# Screens: PubChem BioAssay, several laboratories
